Compound activity deposited in PubChem BioAssay by Johns Hopkins Ion Channel Center.
KCNK3 block – human KCNK3 channel inhibition, primary screen; CHO-KCNK3 thallium flux, FluxOR fluorescence; hits give low values; AID 602410; O14649; B-score at 10 µM; hit rate 0.84% among 340,000;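 active = B-score under library mean minus 4 SD, starting fluorescence ratio at most library mean plus 5 SD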;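 also: more negative B-score means stronger inhibition of thallium flux through KCNK3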
KCNK9 inh – blocks the human KCNK9 two-pore domain potassium channel; Q9NPC2; HEK293 KCNK9, FluxOR thallium flux fluorescence; hits give low values; B-score at 10 µM; hit rate 1.2% among 310,000; AID 488922;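 active = ratio B-score over 3 SD below the library mean, with starting fluorescence within 5 SD of its mean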;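 also: negative B-score means less thallium flux so channel inhibition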
KCNQ1 block – inhibitors of human KCNQ1 potassium channel; P51787; CHO-K1 KCNQ1, FluxOR thallium flux fluorescence; hits give high values; B-score at 10 µM; hit rate 1.3% among 310,000; AID 2642;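 active = compounds whose thallium flux B-score, printed positive for inhibition, exceeds three library SD while starting fluorescence stays within three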;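 also: channel opened by potassium depolarization with thallium stimulus after 20 min compound exposure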
hERG protect – shields human hERG channel from block by proarrhythmic agents | CHO-hERG, FluxOR thallium flux, dofetilide IC70 present | activation (rescue from dofetilide block), less the hit threshold, % at 10 µM | hit rate 0.51% among 310,000 | Q12809;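 active = activation above the mean of controls blocked by dofetilide plus 5 SD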;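 also: thallium influx through hERG after potassium depolarization seen as dye fluorescence rise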
KCNQ1 act – human KCNQ1 channel potentiation or activation; P51787; AID 2648; B-score at 10 µM; CHO-K1 KCNQ1, thallium flux FluxOR fluorescence; hits give high values; hit rate 0.35% among 310,000;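 active = fluorescence ratio B-score, a plate-corrected score, at least three library SD, with initial intensity B-score within 5 SD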
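assay system = KCNQ1-transfected CHO-K1 cells | medium = assay buffer with matched DMSO | probe or stimulus = depolarizing K+/Tl+ stimulus, K2SO4 and Tl2SO4 each 12.5 mM in 5x stock | dosing = single dose | incubation = dye 90 min, compound 20 min, room temperature | detection = kinetic FluxOR fluorescence, 10 s baseline plus 110 s post-stimulus | evaluation = ratio B score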
KCNQ1 block val – confirmation of human KCNQ1 potassium channel inhibitors | shares compounds with KCNQ1 block | KCNQ1 cell line, FluxOR thallium flux fluorescence | inhibition, % at 10 µM | hit rate 93% among 1,600;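 active = primary screen active, with duplicate mean exceeding buffer control mean plus 3 SD of buffer wells, cut at about 28% in these data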;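 also: 0% = buffer control ratio and 100% = XE991 inhibitor control ratio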
CHO KCNQ1 ctr – counter-screen for KCNQ1 inhibitors: effect in parental CHO cells; shares compounds with KCNQ1 block; fluorescence ratio (Tl flux) at 10 µM; hit rate 21% among 1,600; parental CHO-K1, FluxOR thallium flux fluorescence ratio; hits give low values; zero means no signal rise above baseline;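 active = mean of duplicate thallium-flux fluorescence ratios in parental host cells more than 5 SD below the buffer control mean, cut at about 0.38 in these data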;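 also: ratio is peak minus minimum fluorescence divided by baseline fluorescence; actives read low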
KCNQ1 APC inh – human KCNQ1 inhibition validated by electrophysiology; shares compounds with KCNQ1 block; KCNQ1-CHO cells, automated patch clamp current; calls only at 10 µM; hit rate 20% among 490;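 active = KCNQ1 current drop exceeding 3 SD of negative control wells, seen in both duplicate runs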;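 also: steady state current during a 2 s step from -80 to +40 mV; negative values mean current inhibition and positive values mean potentiation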
KCNQ2 inh – rat KCNQ2 inhibition in KCNQ1 inhibitor specificity screen; shares compounds with KCNQ1 block; KCNQ2 cells, FluxOR thallium flux fluorescence; inhibition, % at 10 µM; hit rate 71% among 1,600; AID 651746;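 active = mean percent inhibition of the KCNQ2 thallium signal more than 5 SD above the buffer-only control wells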;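 also: KCNQ2 expressed in CHO cells; 0% = buffer control wells and 100% = XE-991 inhibitor control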
Target sequence (O88943 whole entry, looked up): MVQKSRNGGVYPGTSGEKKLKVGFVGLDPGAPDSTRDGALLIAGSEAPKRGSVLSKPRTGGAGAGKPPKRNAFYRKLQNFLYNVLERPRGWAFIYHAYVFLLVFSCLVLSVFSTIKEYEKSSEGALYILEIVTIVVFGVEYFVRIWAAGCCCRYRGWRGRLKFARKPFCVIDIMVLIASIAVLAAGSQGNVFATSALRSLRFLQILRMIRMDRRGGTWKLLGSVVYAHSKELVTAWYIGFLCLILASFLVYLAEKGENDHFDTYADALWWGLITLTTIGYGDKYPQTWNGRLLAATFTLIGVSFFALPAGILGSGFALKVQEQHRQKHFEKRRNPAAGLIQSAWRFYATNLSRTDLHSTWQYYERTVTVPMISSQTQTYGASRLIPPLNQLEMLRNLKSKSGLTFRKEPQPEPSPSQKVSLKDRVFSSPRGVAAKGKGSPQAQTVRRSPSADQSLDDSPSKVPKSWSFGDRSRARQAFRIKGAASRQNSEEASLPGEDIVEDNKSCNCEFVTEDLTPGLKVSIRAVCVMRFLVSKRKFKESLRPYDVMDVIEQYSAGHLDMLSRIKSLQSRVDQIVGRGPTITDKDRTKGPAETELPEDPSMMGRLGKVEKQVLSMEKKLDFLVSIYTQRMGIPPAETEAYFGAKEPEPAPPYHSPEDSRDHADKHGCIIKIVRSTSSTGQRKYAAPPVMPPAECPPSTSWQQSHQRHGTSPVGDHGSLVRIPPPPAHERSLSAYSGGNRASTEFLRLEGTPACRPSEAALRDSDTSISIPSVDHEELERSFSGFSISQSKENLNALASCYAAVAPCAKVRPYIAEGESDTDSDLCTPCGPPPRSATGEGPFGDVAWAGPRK
KCNQ1 KCNE1 spec – selectivity of KCNQ1 inhibitors: inhibition of human KCNQ1/KCNE1 channel; shares compounds with KCNQ1 block; KCNQ1/KCNE1 cells, FluxOR thallium flux fluorescence; inhibition, % at 10 µM; hit rate 77% among 1,600;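 active = mean percent inhibition of duplicate wells above the buffer-only control mean plus 3 SD of those controls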;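 also: 0% = buffer only wells and 100% = XE-991 inhibitor control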
KCNK9 inh conf – confirmation of human KCNK9 potassium channel inhibitors; shares compounds with KCNK9 inh; HEK293 KCNK9 cells, FluxOR thallium flux fluorescence; inhibition, % at 10 µM; hit rate 43% among 4,900;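 active = thallium signal inhibited by more than 5 SD of the compound-free buffer control wells, on both duplicate plates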;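 also: 0% = assay buffer control wells without compound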
Kir2-1 spec – selectivity of KCNK9 modulators against mouse Kir2.1; shares compounds with KCNK9 inh; Kir2.1 cells, FluxOR thallium flux fluorescence; inhibition, % at 10 µM; hit rate 4% among 4,900; AID 492993;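 active = thallium signal drop more than 5 SD beyond the mean of the no-compound control wells, seen in both duplicate plates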;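 also: signal is fluorescence rise after thallium addition divided by baseline fluorescence; plate controls were assay buffer only for no effect and full block by chlorpromazine control for full effect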
HEK293 Tl ctr – non-induced cell nonspecific activity of KCNK9 modulators | shares compounds with KCNK9 inh | non-induced KCNK9-HEK293, FluxOR thallium flux | inhibition, % at 10 µM | hit rate 40% among 4,900 | AID 492997;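 active = thallium signal drop beyond 5 SD of the untreated control mean, on both duplicate plates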;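 also: plate controls were buffer only IC0 wells for no effect and SID17386958 at its maximal inhibitory level for full effect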
KCNK3 confirm – human KCNK3 channel inhibition, confirmation assay; ratio percent of control, % at 10 µM; shares compounds with KCNK3 block; hit rate 99% among 2,400; CHO-KCNK3 thallium flux, FluxOR fluorescence; 0% buffer, 100% carvedilol maximal block;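 active = ratio percent of control, averaged over triplicates, above buffer control mean plus 5 SD, cut at about 64% in these data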;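 also: ratio is the fluorescence rise from min to max over baseline after thallium stimulus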
KCNK3 uninduced – counter-screen for KCNK3 inhibitors: effect in non-induced cells. shares compounds with KCNK3 block. non-induced KCNK3 parental cells, FluxOR thallium flux; hits give low values. thallium flux ratio (lower = more inhibition) at 10 µM. hit rate 40% among 2,400. AID 651747;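 active = thallium flux ratio, averaged over three wells, more than 5 SD below the buffer control mean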;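 also: host cells are CHO cells without KCNK3 induction; ratio is peak minus trough fluorescence over baseline then normalized to buffer controls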
Active calls of the source: *; i = inactive; / = not tested or not shown; + = active, no number. Sampled rows, rich in hits. Any-hit rate of the full collection: about 3.1%.

SMILES | KCNK3 block | KCNK9 inh | KCNQ1 block | hERG protect | KCNQ1 act | KCNQ1 block val | CHO KCNQ1 ctr | KCNQ2 inh | KCNQ1 KCNE1 spec | KCNK3 confirm | KCNK3 uninduced | others
Cc1ccc(S(=O)(=O)N(Cc2ccccc2)Cc2ccco2)cc1 | i | i | 7* | -15.1 | i | 96.0* | 0.461 | 92.7%* | 40.5%* | / | / | KCNQ1 APC inh=i
O=C(CNCc1ccccc1Cl)Nc1ccccc1N1CCCCC1 | -8.95* | i | 7* | -35.4 | i | 96.0* | 0.404 | 115.0%* | 109.0%* | 113.7* | 0.151* | KCNQ1 APC inh=+
C[C@H](CO)N1C[C@H](C)[C@@H](CN(C)Cc2ccncc2)Oc2c(NC(=O)C3CC3)cccc2C1=O | i | / | / | / | / | / | / | / | / | / | /
CCCCNC(=S)Nc1ccc(Oc2ccccc2)cc1 | -9.72* | -7.45* | 6* | -22.1 | i | 39.0* | 0.54 | i | 67.5%* | 95.7* | i
O=Cc1c(NCCN2CCCC2)c2ccccc2[nH]c1=O | i | i | i | -1.9 | i | / | / | / | / | / | /
Cc1ccc(C(C)C)cc1OCC(=O)NC1CCCCCCC1 | -9.98* | i | 9* | -7.9 | i | 115.5* | 0.422 | i | 113.0%* | 114.0* | i | KCNQ1 APC inh=i
Cc1[nH]c2ccccc2c1C(=O)CSc1nnc(C2CC2)o1 | i | / | / | / | / | / | / | / | / | / | /
CC(=O)Nc1sc2c(c1C#N)CCN(Cc1ccccc1)C2 | i | i | i | -3.1 | i | / | / | / | / | / | /
Cc1cc(C2=CC(C)(c3cc(C)oc3C)Nc3nc(C(F)(F)F)nn32)c(C)o1 (configuration not stated) | / | i | i | -10.6 | i | / | / | / | / | / | /
CC(C)(C)c1ccc(OCC(=O)Nc2ccncc2)c(Br)c1 | -8.75* | i | 19* | -18.3 | i | 142.5* | 0.421 | i | 73.5%* | 137.7* | 0.125* | KCNQ1 APC inh=i
CCc1nc2nc(C)c(NS(=O)(=O)c3ccc(C)c(C)c3)c(=O)n2[nH]1 | i | i | i | -6.0 | i | / | / | / | / | / | /
Cc1onc(-c2ccccc2)c1C(=O)OCCOc1cccc(Cl)c1 | -14.2* | i | 7* | -9.4 | i | 85.5* | 0.422 | 86.3%* | 150.5%* | 90.3* | i
COc1cccc(CNC(=O)COC(=O)/C=C/c2ccc(SC)cc2)c1 | i | / | / | / | / | / | / | / | / | / | /
Cc1cccc(NC(=O)CSCC(=O)Nc2ccccc2N2CCCCC2)c1 | i | i | i | -9.5 | i | / | / | / | / | / | /
CC(C)CNC(=S)N1CCN(c2nc(-c3ccc(Cl)cc3)cs2)CC1 | -9.76* | i | 11* | -6.6 | i | 159.0* | 0.414 | 127.7%* | 141.5%* | 140.3* | 0.123* | KCNQ1 APC inh=i
COc1cc(C)ccc1NC(=O)Cc1csc(NC(=O)Nc2ccccc2OC)n1 | -13* | -8.83* | 17* | -21.7 | i | 115.0* | 0.49 | 121.3%* | 171.5%* | 133.3* | i | KCNQ1 APC inh=i;KCNK9 inh conf=28.0%*;Kir2-1 spec=i;HEK293 Tl ctr=24.0%*
NC(=O)c1ccsc1NC(=O)COC(=O)Cc1cccc2ccccc12 | -8.92* | i | 9* | -30.9 | i | 110.0* | 0.314* | 103.7%* | + | 115.7* | i
CCN(CC)CC(=O)Nc1ccc2c(c1)N(C(=O)CN(CC)CC)c1ccccc1CC2 | i | i | i | -5.9 | i | / | / | / | / | / | /
O=[N+]([O-])c1ccc(O)c(Nc2ncnc3ccccc23)c1 | i | i | i | -3.0 | i | / | / | / | / | / | /
O=C(OCc1ccccn1)c1ccc(COc2ccc3ccccc3c2)o1 | -10.4* | -7.01* | 8* | -31.0 | i | 148.5* | 0.347* | 121.0%* | + | 122.3* | 0.146*
CC(=O)c1c(C)[nH]c(C(=O)Nc2ccc(C)c(S(=O)(=O)Nc3ccc(C)cc3C)c2)c1C | -12.7* | -7.76* | 12* | -15.4 | i | 142.0* | 0.443 | 141.7%* | + | 137.3* | i | KCNQ1 APC inh=i
Cc1cc(S(=O)(=O)N2CCCc3ccccc32)ccc1-n1cnnn1 | i | i | i | -8.0 | i | / | / | / | / | / | /
Cc1cccc(COCC(Cc2ccccc2)N2CCN(C(=O)c3cccc(C)c3)CCC2=O)c1 (configuration not stated) | i | i | i | -13.4 | i | / | / | / | / | / | / | KCNK9 inh conf=i;Kir2-1 spec=i;HEK293 Tl ctr=i
Cc1cccc2nc(-c3cccnc3)c(NCCC(C)C)n12 | -10.1* | -9.09* | 11* | 4.9* | i | 139.0* | 0.374* | 119.3%* | 157.0%* | 141.3* | 0.132* | KCNK9 inh conf=37.0%*;Kir2-1 spec=i;HEK293 Tl ctr=36.0%*
CC(C)COc1cccc(-c2cc(C(=O)N/N=C/c3ccncc3)c3ccccc3n2)c1 | -10.1* | i | 14* | -11.5 | i | 182.5* | 0.298* | 125.3%* | + | 118.3* | 0.0963*
COc1ccc(N2CCN(C(CNS(=O)(=O)c3ccccc3)c3ccccc3)CC2)cc1 (configuration not stated) | i | i | i | -3.7 | i | / | / | / | / | / | /
